Measured values reported in ChEMBL document CHEMBL1759915, “Synthesis and anticancer effects of some novel pyrazolo[3,4-d]pyrimidine derivatives by generating reactive oxygen species in human breast adenocarcinoma cells” (Eur J Med Chem, 2011).
Values after ≈ are worked out from the molar mass of the structure shown.

Columns and labels:
MCF7 [1] = assay: Effect on SOD level in human MCF7 cells assessed per mg protein at 2 ug/ml after 24 hrs (reference value: 27.61+/- 3.72 U/mg of protein); assay type: functional
MCF7 [2] = assay: Effect on CAT level in human MCF7 cells assessed per mg protein at 5 ug/ml after 24 hrs (reference value: 7.90+/- 0.67 U/mg of protein); assay type: functional
MCF7 [3] = assay: Effect on RNA level in human MCF7 cells assessed per 10 '6 cells at 5 ug/ml after 24 hrs (reference value: 11.50 +/- 0.70 ug/10^6 cells); assay type: functional
Outline: (§1)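 After 24 h exposure of MCF-7 cells to compound at 2, 5, 10 or 20 µg/ml at 37 °C, nucleic acids were precipitated from cell homogenates. DNA was extracted and assayed by the Zhou et al. method, and RNA by a kit-derived procedure. Results given per 10⁶ cells as means ± S.E. of four experiments versus untreated control.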

MCF7 [4] = assay: Effect on DNA level in human MCF7 cells assessed per 10 '6 cells at 2 ug/ml after 24 hrs (reference value: 6.80 +/- 0.70 ug/10^6 cells); assay type: functional; outline: as §1
MCF7 [5] = assay: Decrease in glutathione level in human MCF7 cells; assay type: functional, cell-based
MCF7 [6] = assay: Effect on DNA level in human MCF7 cells assessed per 10 '6 cells at 5 ug/ml after 24 hrs (reference value: 6.80 +/- 0.70 ug/10^6 cells); assay type: functional; outline: as §1
MCF7 [7] = assay: Decrease in RNA level in human MCF7 cells assessed per 10 '6 cells after 24 hrs relative to control; assay type: functional, cell-based; outline: as §1
MCF7 [8] = assay: Effect on CAT level in human MCF7 cells assessed per mg protein at 2 ug/ml after 24 hrs (reference value: 7.90+/- 0.67 U/mg of protein); assay type: functional
MCF7 [9] = assay: Effect on DNA level in human MCF7 cells assessed per 10 '6 cells at 20 ug/ml after 24 hrs (reference value: 6.80 +/- 0.70 ug/10^6 cells); assay type: functional; outline: as §1
MCF7 [10] = assay: Effect on hydrogen peroxide level in human MCF7 cells assessed per mg protein at 2 ug/ml by Wolf's method after 24 hrs (reference value: 12.50 +/- 1.54 nmol/mg of protein); assay type: functional
MCF7 [11] = assay: Decrease in glutathione peroxidase level in human MCF7 cells; assay type: functional, cell-based
MCF7 [12] = assay: Decrease in DNA level in human MCF7 cells assessed per 10 '6 cells after 24 hrs relative to control; assay type: functional, cell-based; outline: as §1
MCF7 [13] = assay: Increase in SOD level in human MCF7 cells; assay type: functional, cell-based
MCF7 [14] = assay: Effect on glutathione level in human MCF7 cells assessed per mg protein at 5 ug/ml by Ellman method after 24 hrs (reference value: 39.82 +/- 4.20 nmol/mg of protein); assay type: functional
MCF7 [15] = assay: Effect on RNA level in human MCF7 cells assessed per 10 '6 cells at 20 ug/ml after 24 hrs (reference value: 11.50 +/- 0.70 ug/10^6 cells); assay type: functional; outline: as §1
MCF7 [16] = assay: Effect on glutathione level in human MCF7 cells assessed per mg protein at 2 ug/ml by Ellman method after 24 hrs (reference value: 39.82 +/- 4.20 nmol/mg of protein); assay type: functional
MCF7 [17] = assay: Effect on hydrogen peroxide level in human MCF7 cells assessed per mg protein at 20 ug/ml by Wolf's method after 24 hrs (reference value: 12.50 +/- 1.54 nmol/mg of protein); assay type: functional
MCF7 [18] = assay: Antiproliferative activity against human MCF7 cells after 24 hrs by MTT assay; assay type: functional, cell-based; details: for IC50: MCF7, 24 h
Outline: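 MCF-7 cells (DMEM, 10% heat-inactivated FCS, penicillin/streptomycin, 37 °C, 5% CO2) plated at 0.65 × 10⁵ cells/well and given 24 h to attach. Exposed to compound or cisplatin at 2, 5, 10 or 20 µg/ml for 24 h at 37 °C. MTT added for 4 h, formazan dissolved in DMSO, absorbance read at 570 nm. Viability taken relative to untreated cells and IC50 derived.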

MCF7 [19] = assay: Effect on CAT level in human MCF7 cells assessed per mg protein at 20 ug/ml after 24 hrs (reference value: 7.90+/- 0.67 U/mg of protein); assay type: functional
MCF7 [20] = assay: Effect on SOD level in human MCF7 cells assessed per mg protein at 10 ug/ml after 24 hrs (reference value: 27.61+/- 3.72 U/mg of protein); assay type: functional
MCF7 [21] = assay: Effect on SOD level in human MCF7 cells assessed per mg protein at 20 ug/ml after 24 hrs (reference value: 27.61+/- 3.72 U/mg of protein); assay type: functional
MCF7 [22] = assay: Effect on SOD level in human MCF7 cells assessed per mg protein at 5 ug/ml after 24 hrs (reference value: 27.61+/- 3.72 U/mg of protein); assay type: functional
MCF7 [23] = assay: Effect on glutathione peroxidase level in human MCF7 cells assessed per mg protein at 20 ug/ml after 24 hrs (reference value: 11.20 +/- 1.36 U/mg of protein); assay type: functional
MCF7 [24] = assay: Effect on glutathione level in human MCF7 cells assessed per mg protein at 10 ug/ml by Ellman method after 24 hrs (reference value: 39.82 +/- 4.20 nmol/mg of protein); assay type: functional
MCF7 [25] = assay: Effect on glutathione level in human MCF7 cells assessed per mg protein at 20 ug/ml by Ellman method after 24 hrs (reference value: 39.82 +/- 4.20 nmol/mg of protein); assay type: functional
MCF7 [26] = assay: Effect on hydrogen peroxide level in human MCF7 cells assessed per mg protein at 5 ug/ml by Wolf's method after 24 hrs (reference value: 12.50 +/- 1.54 nmol/mg of protein); assay type: functional
MCF7 [27] = assay: Effect on glutathione peroxidase level in human MCF7 cells assessed per mg protein at 2 ug/ml after 24 hrs (reference value: 11.20 +/- 1.36 U/mg of protein); assay type: functional
MCF7 [28] = assay: Effect on DNA level in human MCF7 cells assessed per 10 '6 cells at 10 ug/ml after 24 hrs (reference value: 6.80 +/- 0.70 ug/10^6 cells); assay type: functional; outline: as §1
MCF7 [29] = assay: Effect on RNA level in human MCF7 cells assessed per 10 '6 cells at 2 ug/ml after 24 hrs (reference value: 11.50 +/- 0.70 ug/10^6 cells); assay type: functional; outline: as §1
MCF7 [30] = assay: Decrease in CAT level in human MCF7 cells; assay type: functional, cell-based
MCF7 [31] = assay: Increase in hydrogen peroxide level in human MCF7 cells; assay type: functional, cell-based
MCF7 [32] = assay: Effect on glutathione peroxidase level in human MCF7 cells assessed per mg protein at 10 ug/ml after 24 hrs (reference value: 11.20 +/- 1.36 U/mg of protein); assay type: functional
MCF7 [33] = assay: Effect on RNA level in human MCF7 cells assessed per 10 '6 cells at 10 ug/ml after 24 hrs (reference value: 11.50 +/- 0.70 ug/10^6 cells); assay type: functional; outline: as §1
MCF7 [34] = assay: Effect on CAT level in human MCF7 cells assessed per mg protein at 10 ug/ml after 24 hrs (reference value: 7.90+/- 0.67 U/mg of protein); assay type: functional
MCF7 [35] = assay: Effect on glutathione peroxidase level in human MCF7 cells assessed per mg protein at 5 ug/ml after 24 hrs (reference value: 11.20 +/- 1.36 U/mg of protein); assay type: functional
MCF7 [36] = assay: Effect on hydrogen peroxide level in human MCF7 cells assessed per mg protein at 10 ug/ml by Wolf's method after 24 hrs (reference value: 12.50 +/- 1.54 nmol/mg of protein); assay type: functional

Row | SMILES | Activity (MCF7 [1]) [U/mg protein] | Activity (MCF7 [2]) [U/mg protein] | Activity (MCF7 [3]) [µg/10^6 cells] | Activity (MCF7 [4]) [µg/10^6 cells] | Activity (MCF7 [5]) | Activity (MCF7 [6]) [µg/10^6 cells] | Activity (MCF7 [7]) | Activity (MCF7 [8]) [U/mg protein] | Activity (MCF7 [9]) [µg/10^6 cells] | Activity (MCF7 [10]) [nmol] | Activity (MCF7 [11]) | Activity (MCF7 [12]) | Activity (MCF7 [13]) | Activity (MCF7 [14]) [nmol] | Activity (MCF7 [15]) [µg/10^6 cells] | Activity (MCF7 [16]) [nmol] | Activity (MCF7 [17]) [nmol] | Activity (MCF7 [18]) | IC50 (MCF7 [18]) [µg/mL] | Activity (MCF7 [19]) [U/mg protein] | further results
1 | CCOCCSc1ncnc2c1cnn2-c1nc(C)nc2sc3c(c12)-c1ccccc1CC3 | 85.7 | 4.5 | 7 | 4.6 | Dose-dependent effect | 4.2 | Dose-dependent effect | 5.2 | 3 | 30.3 | Dose-dependent effect | Dose-dependent effect | Dose-dependent effect | 25 | 6.2 | 30 | 55 | Dose-dependent effect | 6.4 (≈ 13.5 µM) | 3.2 | Activity (MCF7 [20]): 190 U/mg protein; Activity (MCF7 [21]): 251 U/mg protein; Activity (MCF7 [22]): 115 U/mg protein; Activity (MCF7 [23]): 5.25 U/mg protein; Activity (MCF7 [24]): 20.25 nmol; Activity (MCF7 [25]): 18.6 nmol; Activity (MCF7 [26]): 30.5 nmol; Activity (MCF7 [27]): 7.35 U/mg protein; Activity (MCF7 [28]): 3.75 µg/10^6 cells; Activity (MCF7 [29]): 7.9 µg/10^6 cells; Activity (MCF7 [30]): Dose-dependent effect; Activity (MCF7 [31]): Dose-dependent effect; Activity (MCF7 [32]): 6 U/mg protein; Activity (MCF7 [33]): 6.5 µg/10^6 cells; Activity (MCF7 [34]): 4 U/mg protein; Activity (MCF7 [35]): 7 U/mg protein; Activity (MCF7 [36]): 40 nmol
2 | Cc1nc(-n2ncc3c(=S)[nH]cnc32)c2c3c(sc2n1)CCc1ccccc1-3 | 77.9 | 5.36 | 7.9 | 5.3 | Dose-dependent effect | 5 | Dose-dependent effect | 6.33 | 4 | 24.2 | Dose-dependent effect | Dose-dependent effect | Dose-dependent effect | 33.12 | 6.8 | 39.9 | 46.37 | Dose-dependent effect | 8 (≈ 19.9 µM) | 4 | Activity (MCF7 [20]): 121 U/mg protein; Activity (MCF7 [21]): 181 U/mg protein; Activity (MCF7 [22]): 85.4 U/mg protein; Activity (MCF7 [23]): 6.82 U/mg protein; Activity (MCF7 [24]): 29.11 nmol; Activity (MCF7 [25]): 27 nmol; Activity (MCF7 [26]): 21.6 nmol; Activity (MCF7 [27]): 8.3 U/mg protein; Activity (MCF7 [28]): 4.76 µg/10^6 cells; Activity (MCF7 [29]): 9.11 µg/10^6 cells; Activity (MCF7 [30]): Dose-dependent effect; Activity (MCF7 [31]): Dose-dependent effect; Activity (MCF7 [32]): 7.7 U/mg protein; Activity (MCF7 [33]): 7 µg/10^6 cells; Activity (MCF7 [34]): 4.9 U/mg protein; Activity (MCF7 [35]): 7.9 U/mg protein; Activity (MCF7 [36]): 30.5 nmol
3 | COCCSc1ncnc2c1cnn2-c1nc(C)nc2sc3c(c12)-c1ccccc1CC3 | 105 | 3.4 | 5.72 | 4 | Dose-dependent effect | 3.44 | Dose-dependent effect | 3.9 | 2.5 | 30.75 | Dose-dependent effect | Dose-dependent effect | Dose-dependent effect | 20.95 | 4.8 | 23.6 | 66.8 | Dose-dependent effect | 4.3 (≈ 9.34 µM) | 2.1 | Activity (MCF7 [20]): 310 U/mg protein; Activity (MCF7 [21]): 310 U/mg protein; Activity (MCF7 [22]): 136 U/mg protein; Activity (MCF7 [23]): 2.9 U/mg protein; Activity (MCF7 [24]): 18.75 nmol; Activity (MCF7 [25]): 15.6 nmol; Activity (MCF7 [26]): 45.77 nmol; Activity (MCF7 [27]): 6 U/mg protein; Activity (MCF7 [28]): 2.96 µg/10^6 cells; Activity (MCF7 [29]): 6.2 µg/10^6 cells; Activity (MCF7 [30]): Dose-dependent effect; Activity (MCF7 [31]): Dose-dependent effect; Activity (MCF7 [32]): 4 U/mg protein; Activity (MCF7 [33]): 5.21 µg/10^6 cells; Activity (MCF7 [34]): 3 U/mg protein; Activity (MCF7 [35]): 5.65 U/mg protein; Activity (MCF7 [36]): 58.5 nmol
